# Compound activity from PubChem BioAssay.
# PGC1a acetyl inh: PGC1a acetylation modulation, inhibitor mode; U2OS PGC1a acetylation, AlphaScreen anti-acetyl-lysine; with virally co-expressed GCN5 acetyltransferase; inhibition, % at 15.6 µM; 350,000 tested, 0.17% active;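 active = every replicate shows inhibition of at least 40%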;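 note: 0% = neutral control wells and 100% = positive control wells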
# PglD inh: blocks C. jejuni PglD acetyltransferase activity | purified PglD enzyme, DTNB colorimetric CoA detection | inhibition, % at 12.5 µM | 360,000 tested, 0.098% active; in the data active = inhibition above about 16%, passing the limit was not always enough
# FGF22 binding-1: binders of recombinant human FGF22 by thermal shift | Q9HCT0 | SYPRO orange fluorescence; percent of sucrose octasulfate shift, DMSO zero | activity (Tm shift, normalised), % at 9.99 µM | 340,000 tested, 1.5% active | AID 651658;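 active = mean Tm shift, scaled 0 neutral to 100 positive control, at about 1.3% or above, every replicate too, limit read from the data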
# Target sequence (Q9HCT0 whole entry, looked up): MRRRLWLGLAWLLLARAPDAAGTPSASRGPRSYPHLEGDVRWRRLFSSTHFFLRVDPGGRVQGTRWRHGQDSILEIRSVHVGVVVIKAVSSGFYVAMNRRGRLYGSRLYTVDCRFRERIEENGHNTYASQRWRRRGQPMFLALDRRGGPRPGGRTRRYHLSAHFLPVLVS
# Vif imaging: inhibitors of HIV Vif; HEK293T cells, Vif self-association by quenched fluorescence, imaging, 24 h; inhibition, % at 7.49 µM; 340,000 tested, 0.35% active; AID 602346; in the data active = inhibition above about 50%, passing the limit was not always enough
# rRNA inh HTS: selective bacterial rRNA inhibition in E. coli; 350,000 tested, 1.6% active; AID 720706; E. coli WT GFP vs humanized-ribosome RFP mutants, fluorescence, 24 h; stronger effect = lower value; DMSO median 0, no signal -100; GFP signal change (wild-type ribosome), % (concentration not given with the values);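 active = significant combined selectivity score with lowered wild-type GFP, culture density cut under 30%, mutant RFP and density less affected; inactive = any of these conditions unmet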
# Cneo AK release: Cryptococcus neoformans lysis via adenylate kinase release. 360,000 tested, 0.2% active. C. neoformans lysis, adenylate kinase release luminescence, 4 h; normalised: neutral wells 0, clomiphene wells 100. lysis activity, % at 15 µM;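 active = mean lysis activity across replicates of at least 80%, whatever share of replicates individually reach that level; inactive = mean lysis activity below 80%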
#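 Signal: Adenylate kinase release luminescence | Assay system: Log-phase Cryptococcus neoformans yeast cells | Input: Cells at 5 × 10^6 per mL | Buffer or medium: Fresh YPD growth medium | Compound: Single dose | Schedule: Static 4 h at 37 °C with compound, 1 h detection | Controls: Clomiphene | Read-out: Luminescence rise reflecting yeast cell lysis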
# FGF22 binding-2: FGF22 (human) binding in thermal shift; shares compounds with FGF22 binding-1; recombinant FGF22 thermal shift, SYPRO orange fluorescence; thermal shift activity, °C (ΔTm) at 38 µM; 1,000 tested, 2% active; AID 720646;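 active = fitted rise in melting shift crosses a set limit at or below the top valid dose tested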
# SYPRO no-protein: compound-only SYPRO artifact for FGF22 binders | 1,000 tested, 2% active | compound-only SYPRO orange thermal shift counter-screen, no protein | AC50, µM (titrated, usually from 38 µM) | shares compounds with FGF22 binding-1;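 active = rising signal whose fitted curve reaches the 0.54 level within the top valid dose, showing a melting point, actives reach about 13 µM in these data; inactive = the rest, including activity in the opposite direction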; note: value is where the raw curve crosses a fixed level and not half-maximal
# * marks the source's active call; other numbers are inactive results; i = inactive; ? = inconclusive; nt = no result given; ! = a repeat was not active; [ ] = remark or other dose. Hits are enriched below; roughly 2.9% of the tested compounds scored in any of these assays.
SMILES,PGC1a acetyl inh,PglD inh,FGF22 binding-1,Vif imaging,rRNA inh HTS,Cneo AK release,FGF22 binding-2,SYPRO no-protein
Oc1ccc(/C=N/N=C/c2ccc(O)c(O)c2)cc1O,-12,4,1.5*,72*,9,0,0.23,10µM*
C[C@@H]1CCCCO[C@H](CN(C)C(=O)Nc2ccc(F)cc2)[C@H](C)CN([C@@H](C)CO)C(=O)c2cc(NS(=O)(=O)c3ccccc3)ccc2O1,-9,-3,0,nt,-2,-6,nt,nt
O=S(=O)(Nc1ccccc1OC(F)F)c1ccc(S(=O)(=O)N2CCCC2)cc1,1,-2,3.2*,-6,-13,0,-0.032,i
O=C(CCc1ccc(S(=O)(=O)N2CCOCC2)cc1)Nc1ccccc1F,9,-2,1.5*,?,14,8,0.14,i
CC(=O)N(C)C[C@@H]1Oc2cc(C3=CCCCC3)ccc2S(=O)(=O)N([C@@H](C)CO)C[C@@H]1C,-1,nt,nt,nt,1,nt,nt,nt
O=C(C[C@@H]1CC[C@H]2[C@@H](COC[C@@H](O)CN2CC2CCOCC2)O1)NCC1CCCCC1,-5,-1,7.9*,nt,i,-2,-0.032,i
O=C(Cc1c[nH]c2ccccc12)N1CCN(S(=O)(=O)c2cccc(Cl)c2Cl)CC1,-19,6,2.9*,-9,-11,1,-0.22,i
O=C(NN=Cc1ccc(O)cc1)C(=O)NN=Cc1ccc(O)cc1,3,1,0,-7,1,-1,nt,nt
O=[N+]([O-])c1ccc(Cl)c(S(=O)(=O)Nc2ccc(S(=O)(=O)N3CCOCC3)cc2)c1,nt,-3,2.2*,11,-5,0,0.15,i
Cc1nc2cc(C(=O)NCc3ccc4c(c3)OCO4)ccc2n1-c1ccc(Br)cc1,nt,nt,1.6*,2,-21,nt,-0.051,i
COc1ccc(CCNS(=O)(=O)c2ccc3c(c2)NC(=O)C(C)S3)cc1OC (stereo not given),-4,-5,0,1,-21,6,nt,nt
O=C(CS(=O)(=O)c1ccccc1)Nc1ncc([N+](=O)[O-])s1,4,-14,0,16,-6,1,nt,nt
Cc1cccc(C(=O)NNC(=O)c2ccc(NS(=O)(=O)c3cccs3)cc2)c1C,2,0,1.9*,-3,-2,-4,-0.09,i
CCC(=O)N(C)CCc1cc2c(c(OC)c1/C=N/NC(=O)c1ccncc1)OCO2,-2,-4,0,-29,8,2,nt,nt
CN=C1NN=C(c2cc(C)n(-c3c(C)n(C)n(-c4ccccc4)c3=O)c2C)CS1,15,1,1.6*,14,15,1,0.13,i
CN1C(=O)c2cc(NC(=O)c3cccc(F)c3)ccc2OC[C@H]2O[C@@H](CC(=O)N3CCc4ccccc4C3)CC[C@H]21,-2,1,1.3*,nt,-14,4,0.11[42 µM],i
COCC#Cc1ccc2c(c1)O[C@H](CN(C)C(=O)c1ccccc1)[C@@H](C)CN([C@@H](C)CO)S2(=O)=O,1,2,8.3*,nt,-2,2,0.17[42 µM],i
O=C(O)CSCC(=O)NCc1c(Cl)cccc1Oc1ccccc1,3,-3,0,0,nt,0,nt,nt
CSc1nc2ccc(NS(=O)(=O)c3ccc(CNC(C)=O)cc3)cc2s1,nt,0,0,13,1,1,nt,nt
COc1cc(/C=C2/S/C(=N/S(=O)(=O)Cc3ccccc3)NC2=O)c([N+](=O)[O-])cc1OC,7,10,1.9*,4,1,-1,0.11,i
COc1ccccc1C(=O)Nc1nc2cc3c(cc2s1)OCCO3,2,-5,nt,-1,nt,-7,nt,nt
COCC(=O)N[C@H]1CC[C@@H](CC(=O)NCc2ccc(Cl)cc2)O[C@H]1CO,5,3,0,nt,6,1,nt,nt
CCOc1ccc(N(CC(=O)NCCSc2ccccn2)S(=O)(=O)c2ccc(Cl)cc2)cc1,nt,2,29*,-13,6,-1,0.2,i
C[C@H](CO)N1C[C@H](C)[C@H](CN(C)S(=O)(=O)c2ccc(F)cc2)Oc2ccc(NC(=O)c3ccncc3)cc2C1=O,-4,2,1.9*,nt,-2,-4,0.048,i
Cc1ccccc1-c1ccc2c(c1)O[C@H](CN(C)CC1CC1)[C@H](C)CN([C@H](C)CO)S2(=O)=O,0,1,1.5*,nt,2,49,0.14,i
SMILES,PGC1a acetyl inh,PglD inh,FGF22 binding-1,Vif imaging,rRNA inh HTS,Cneo AK release,FGF22 binding-2,SYPRO no-protein
COc1ccc2c3c([nH]c2c1)[C@@H](CO)N(C(=O)c1cnccn1)CC31CN(C(=O)c2cnccn2)C1,10,nt,0,nt,1,nt,nt,nt
COc1ccc(N2C(=O)CC(Cc3ccc(Br)cc3)C2=O)cc1 (stereo not given),-2,1,0,-13,19,0,nt,nt
C[C@@H]1CN([C@H](C)CO)C(=O)c2cc(NS(C)(=O)=O)ccc2O[C@@H](C)CCCCO[C@H]1CN(C)Cc1ccc(C(=O)O)cc1,10,1,0,nt,-2,2,nt,nt
Cc1ccc(N2CC(C(=O)Nc3ccc(S(=O)(=O)NCC4CCCO4)cc3)CC2=O)cc1C (stereo not given),nt,-7,0,0,3,-7,nt,nt
O=C(Nc1ccc(S(=O)(=O)NCc2ccccc2)cc1)c1ccccc1[N+](=O)[O-],nt,nt,2.4*,3,nt,nt,0.029,i
CN1c2ccc(Br)cc2[C@@H]2[C@@H](CCN2C(=O)C2CCOCC2)[C@H]1CO,-5,0,0,nt,4,-11,nt,nt
CNC[C@H]1Oc2ccc(NC(=O)Cc3cn(C)c4ccccc34)cc2C(=O)N([C@H](C)CO)C[C@H]1C,9,0,3.7*,nt,5,0,nt,i
CC(C)NC(=O)Nc1ccc2c(c1)C(=O)N([C@@H](C)CO)C[C@H](C)[C@@H](CN(C)S(=O)(=O)c1cn(C)cn1)OCCCC[C@H](C)O2,-19,-3,0,nt,6,-1,nt,nt
CC1CCCC(C)N1/N=C/c1ccc(Cl)cc1 (stereo not given),-4,0,nt,-2,nt,1,nt,nt
O=C(NCC[C@@H]1CC[C@@H](NS(=O)(=O)c2ccccc2)[C@@H](CO)O1)c1ccc2c(c1)OCO2,1,2,1.4*,nt,-1,-4,-0.1[42 µM],i
O=C(NCC[C@@H]1CC[C@@H](NC(=O)C2CCOCC2)[C@H](CO)O1)Nc1ccc(Cl)cc1,-4,8,1.4*,nt,-25,-3,0.15[42 µM],i
